Data set [1] deals with Leishmania major. The data set can be described thus: Antileishmanial activity against Leishmania major MRHO/IR/75/ER promastigote infected in BALB/c mouse peritoneal macrophage after 24 hrs by MTT assay. The class given is functional, organism-based. The gist of the method: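 L. major vaccine strain MRHO/IR/75/ER, maintained by passage in BALB/c mice, grown on blood agar at 25 °C. Log-phase promastigotes at 2 × 10⁶/mL were put in phenol red-free RPMI 1640 with 10% FCS, 2 mM glutamine, pH ~7.2 and antibiotics, with serial drug dilutions, for 24 h at 25 °C. MTT (0.5 mg/mL) was added for 4 h at 37 °C; pellets were dissolved in DMSO and read on a plate reader. IC50 was determined.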

Data set [2] is described as follows: Cytotoxicity against BALB/c mouse peritoneal macrophage after 24 hrs by MTT assay. The class given is cell-based. To be noted: peritoneal macrophage cell. The gist of the method: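 Mouse peritoneal macrophages were seeded at 2 × 10⁵ cells/well. After adherence, the medium was replaced with medium holding one concentration per compound. Plates were incubated 24 h at 37 °C in humidified 5% CO2. Controls got culture medium plus DMSO. Viability was read by MTT colorimetric assay.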
A general note: Tetrazolium dyes change colour on reduction, which living cells bring about.

In general, IC50 refers to the concentration that inhibits the measured activity by half. Low readings indicate higher potency, high ones lower potency. The compound `COc1cc(C(=O)/C=C/C2=Cc3cc(Cl)ccc3OC2)cc(OC)c1OC` yielded an IC50 in data set [1] of 2.06 µM. Moreover, the Activity result in data set [2] is on record as “Non-toxic”. In turn, `O=C(/C=C/c1ccccc1Br)C1=Cc2cc(Cl)ccc2OC1` displayed an IC50 in data set [1] of 1.33 µM. The Activity entry in data set [2] is on record as “Non-toxic”. With `Cc1ccc(/C=C/C(=O)C2=Cc3cc(Cl)ccc3OC2)cc1`, in data set [1], the IC50 was 2.75 µM. In data set [2], the Activity result is given as “Non-toxic”. Taken in the same sequence, the figures for `COc1ccc(OC)c(/C=C/C(=O)C2=Cc3cc(Cl)ccc3OC2)c1` were 3 µM and “Non-toxic”. Consider `COc1cccc(/C=C/C(=O)C2=Cc3cc(Cl)ccc3OC2)c1OC`, for which half-maximal inhibition in data set [1] (IC50) was put at 2.8 µM. For the same compound, the Activity result in data set [2] was “Non-toxic”. Regarding `O=C(/C=C/C1=Cc2cc(Cl)ccc2OC1)c1ccccc1F`, half-maximal inhibition in data set [1] (IC50) required 2.22 µM. Further, in data set [2], the Activity result is recorded as “Non-toxic”.

In turn, `O=C(/C=C/C1=Cc2cc(Cl)ccc2OC1)c1ccccc1Cl` returned an IC50 in data set [1] of 1.22 µM. In addition, the Activity result in data set [2] is reported as “Non-toxic”. Taken in the same sequence, the figures for `O=C(/C=C/C1=Cc2cc(Cl)ccc2OC1)c1ccc(Cl)cc1Cl` were 1.91 µM and “Non-toxic”. MEGLUMINE ANTIMONATE returned an Activity in data set [2] of 40%.

The values above are taken from ChEMBL document CHEMBL1157026, “Novel antileishmanial chalconoids: synthesis and biological activity of 1- or 3-(6-chloro-2H-chromen-3-yl)propen-1-ones” (Eur J Med Chem, 2010).
